≈ marks a conversion by molar mass, not a printed value. Calls of active or inactive are those of the source. The rule behind the calls is not given here.
What was measured:
Plasmodium falciparum = experiment: Antiplasmodium activity against chloroquine-sensitive Plasmodium falciparum NF54 assessed as inhibition of [3H[hypoxanthine incorporation; assay type: functional, organism-based
Summary of the method: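 Run at Swiss TPH on P. falciparum NF54 (3D7 is a clone of it). Read-out is 3H-hypoxanthine incorporation. IC50 is the mean of ≥2 experiments.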

[1] = Kinetic solubility of the compound in phosphate buffered saline after 2 hrs at pH 7.4; assay type: physicochemical; conditions: read-out: Kinetic_solubility
Summary of the method: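 Kinetic solubility measured in PBS, pH 7.4.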

Plasmodium berghei [2] = experiment: Antimalarial activity against GFP-transfected Plasmodium berghei ANKA infected in mouse assessed as change in host survival time at 50 mg/kg, sc administered QD for 4 days relative to untreated control; assay type: functional, organism-based; parameters: dose 50 mg/kg
Summary of the method: (§1)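 Peters 4-day test: 50 mg/kg given sc once daily for 4 days. Parasitemia reduction and survival days are compared against infected, untreated control animals.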

[3] = Metabolic stability in human hepatic microsomes assessed as % turnover at 1 uM after 40 mins by LC/MS/MS analysis; conditions: liver microsomes
Plasmodium berghei [4] = experiment: Antimalarial activity against GFP-transfected Plasmodium berghei ANKA infected in mouse assessed as reduction in parasitemia at 50 mg/kg, sc administered QD for 4 days relative to vehicle-treated control; assay type: functional; parameters: scale not given: the % may be the effect or the level left; conditions: route subcutaneous; summary of the method: as §1
[5] = Efflux ratio of apparent permeability across human Caco2 cells at 10 uM after 60 mins; assay type: ADME, cell-based; conditions: Caco-2
Summary of the method: (§2)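 Apical and basal chambers in HBSS, pH 7.4. Compound at 10 μM added to the donor side at time zero. Donor and acceptor chambers both sampled after 60 min at 37 °C. A>B permeability reported in 10^-6 cm/s, plus efflux ratio.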

[6] = […]-phosphate buffered saline partition coefficient, log D after 5 hrs by LC-UV analysis at pH 7.4; assay type: physicochemical; conditions: octan-1-ol/phosphate buffered saline
Summary of the method: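 Log D from partition between octan-1-ol and phosphate-buffered PBS at pH 7.4.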

[7] = Apparent permeability of the compound from apical to basal side of human Caco2 cells at 10 uM after 60 mins; assay type: ADME, cell-based; conditions: Caco-2; summary of the method: as §2

| Structure (SMILES) | IC50 (Plasmodium falciparum) | other results |
| --- | --- | --- |
| Cc1nnc(Cl)c2nn(-c3cccc(Cl)c3)c(C)c12 | 280 nM |  |
| COc1ccc(CNc2cccc3[nH]c(C)nc23)cc1 | 9900 nM |  |
| COc1cccc(-n2nc3c(C)nnc(C)c3c2C)c1 | > 100000 nM |  |
| O=C(Cc1ccccc1)Nc1cccc2[nH]c(C(F)(F)F)nc12 | > 100000 nM |  |
| c1ccc(-c2csc3ncnc(Sc4nnc5ccccn45)c23)cc1 | 2670 nM |  |
| COc1ccc(CNc2cccc3[nH]c(C(F)(F)F)nc23)cc1 | 3930 nM |  |
| O=C(Nc1cccc2[nH]c(C(F)(F)F)nc12)c1ccc(Cl)cc1 | 10800 nM |  |
| Cc1ccc(-n2nc3c(C)nnc(C)c3c2C)cc1 | > 100000 nM |  |
| c1ccn2c(Sc3ncnc4sccc34)nnc2c1 | 150 nM | solubility kinetic at 2 h [1]: 20 µM (≈ 5.71 µg/mL); Activity (Plasmodium berghei [2]): inactive; % turnover at 40 min, 1 µM [3]: 50%; Activity (Plasmodium berghei [4]): 34%; efflux ratio at 1 h, 10 µM [5]: 0.28; logD at 5 h [6]: > 3.8; Papp A→B at 1 h, 10 µM [7]: 50 ×10⁻⁶ cm/s |
| Cc1sc2ncnc(Sc3nnc(C(F)(F)F)n3C)c2c1C | 5170 nM |  |
| Fc1ccc(CNc2cccc3[nH]c(C(F)(F)F)nc23)cc1 | 490 nM | solubility kinetic at 2 h [1]: < 5 µM; % turnover at 40 min, 1 µM [3]: 19%; efflux ratio at 1 h, 10 µM [5]: 0.43; logD at 5 h [6]: 2; Papp A→B at 1 h, 10 µM [7]: 1.5 ×10⁻⁶ cm/s |
| Cc1nnc(N2CCOCC2)c2nn(-c3ccccc3)c(C)c12 | > 100000 nM |  |
| Cc1ccc(S(=O)(=O)Nc2cccc3[nH]c(C(F)(F)F)nc23)cc1 | > 100000 nM |  |
| Cn1c(Sc2ncnc3sccc23)nnc1C1CC1 | 1480 nM |  |
| Cc1nnc(Cl)c2nn(-c3ccccc3)c(C)c12 | 430 nM |  |
| Cc1ccc(-n2c(Sc3ncnc4sccc34)nnc2N2CCCC2)cc1 | 150 nM |  |
| CC(=O)/N=C(/NC(C)=O)Nc1nc(C)c2cc(C)ccc2n1 | 3740 nM |  |
| CCc1nnc(Sc2ncnc3sccc23)[nH]1 | 1160 nM |  |
| Cc1nnc(C)c2c(C)n(-c3ccc4c(c3)OCO4)nc12 | > 100000 nM |  |
| Cc1nc(NC2=NCCC(=O)N2)nc2ccccc12 | > 100000 nM |  |
| COc1nc(NC(=N)N)nc2ccc(C)cc12 | 740 nM |  |
| CCOc1nnc(C)c2c(C)n(-c3cccc(OC)c3)nc12 | 16000 nM |  |
| CCCCN1CN=C(Nc2nc(C)c3ccccc3n2)NC1 | 1580 nM |  |
| Cc1sc2ncnc(Sc3nnc4ccccn34)c2c1C | 460 nM |  |
| CCOc1ccc(-n2nc3c(Cl)nnc(C)c3c2C)cc1 | 340 nM |  |
| Cc1nnc(Cl)c2nn(-c3ccc(Cl)cc3)c(C)c12 | 420 nM |  |
| Cc1ccc(-n2nc3c(Cl)nnc(C)c3c2C)cc1 | 310 nM |  |

From ChEMBL document CHEMBL2086373, “Identification and In-Vitro ADME Assessment of a Series of Novel Anti-Malarial Agents Suitable for Hit-to-Lead Chemistry” (ACS Med Chem Lett, 2012)
